The source made the active and inactive calls.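 The calls were made as follows: active = compounds cutting cell ATP light whose fitted AC50 is at most double the top dose tried; inconclusive = flat moderate signal loss, or an unreliable curve fit; inactive = the rest.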 Some results are limits rather than exact numbers.

This assay concerns ldlA[mSR-BI] CHO cells viability, CellTiter-Glo ATP luminescence, 24 h. Put plainly: cytotoxicity in ldlA[mSR-BI] CHO cells, dose response, cytotoxicity control for SR-BI HDL uptake inhibitor project, cell-based, CellTiter-Glo luminescence, 24 h, dry powder, set 5 (AID 602126). Summed up:
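Assay system: ldlA[mSR-BI] cells, cell viability measurement. Amount: 4,000 ldlA[mSR-BI] cells per well. Schedule: 24 h treatment at 37 °C, 10 min reagent step. Measured by: luminescence of cellular ATP via CellTiter-Glo luciferase reagent. Measure: IC50 of cell viability from ATP-dependent luminescence.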
For `C[C@H]1CN([C@@H](C)CO)C(=O)c2cc(NC(=O)Nc3ccccc3)ccc2O[C@@H]1CN(C)Cc1ccc(Cl)c(Cl)c1`, the AC50 was 57 µM.

On to `CCC(=O)N1CCc2cc(-c3csc(NC(=O)c4cccs4)n3)ccc21`, for which the concentration at half-maximal activity (AC50) was 64.4 µM.

On to `COc1ccc(-c2nnn(CC(=O)N(CC(=O)NC3CCCC3)C3CCCCC3)n2)cc1OC`, for which the AC50 is > 70 µM (inactive). With `O=C(Nc1ccccc1Cl)c1ccccc1NS(=O)(=O)c1ccccc1`, the AC50 is 37.2 µM. As for `CCC(=O)N1CCc2cc(-c3csc(NC(=O)c4cc(OC)c(OC)c(OC)c4)n3)ccc21`, the AC50 is > 70 µM (inactive).

Turning to `C[C@H]1CN([C@@H](C)CO)C(=O)c2cc(NC(=O)Cc3cn(C)c4ccccc34)ccc2O[C@H]1CN(C)S(=O)(=O)c1ccc(Cl)cc1`, the AC50 is > 70 µM (inactive). The figure for `CCc1cc2cc3c(cc2nc1SCC(=O)OC(C)C)OCO3` is > 70 µM (inactive).

As to `O=C(Nc1ccc(Cl)cc1C(=O)c1ccc(Cl)cc1)c1cc(Br)ccc1NS(=O)(=O)c1ccc(Cl)cc1`, the half-maximal activity concentration (AC50) is 4.98 µM. To `O=C(Nc1cc(C(F)(F)F)ccc1Cl)c1ccccc1NS(=O)(=O)c1ccc(Cl)cc1` belongs 0.285 µM.

With `CCOC(=O)N1CCC(NC(=O)c2ccc3c(c2)N(Cc2ccc(F)cc2)CCS3)CC1`, the concentration at half-maximal activity (AC50) was 65.5 µM. To `CCOc1ccccc1/C=C/c1onc(C)c1S(=O)(=O)N1CCC(C(=O)NC(C)(C)C)CC1` belongs > 70 µM (inactive); to `CCc1sc(N2C(=O)C3C4CCC(C4=C(C)C)C3C2=O)nc1-c1ccccc1` (stereo not given), > 70 µM (inactive). To `CC(C(=O)NC1CCCC1)N(C(=O)Cn1nnc(-c2ccc(Cl)c(Cl)c2)n1)C1CCCCC1` (stereo not given) belongs 37 µM; to `O=C(Nc1nc(-c2ccc3c(c2)CCN3)cs1)c1ccco1`, > 70 µM (inactive).

In the case of `N#Cc1sc2nc(C3CC3)cc(-c3ccc(Cl)cc3)c2c1N`, the AC50 is 63.1 µM. To `CCC(=O)N1CCc2cc(-c3csc(NC(=O)c4cccc(OC)c4)n3)ccc21` belongs > 70 µM (inactive); to `C[C@@H]1CN([C@H](C)CO)C(=O)c2cc(NC(=O)Cc3cn(C)c4ccccc34)ccc2O[C@@H]1CN(C)S(=O)(=O)c1ccc(F)cc1`, 50.8 µM. As to `O=C(Nc1ccc(-c2nc3ccc(NC(=O)c4ccccc4)cc3[nH]2)cc1)c1ccccc1`, the AC50 was 2.63 µM. The figure for `C[C@H]1CN([C@@H](C)CO)C(=O)c2cccc(N(C)C)c2O[C@@H]1CN(C)Cc1ccc(Cl)c(Cl)c1` is > 70 µM (inactive).

As to `CCn1c(COc2c(C)cccc2C)nnc1SCC(=O)N1CCN(c2ccccc2)CC1`, the half-maximal activity concentration (AC50) was 65.2 µM. Take `COc1cc(OC)cc(C(=O)Nc2nc(-c3ccc4c(c3)CCN4C(=O)CN(C)C)cs2)c1`: the AC50 was 20.2 µM. Take `C=CCN1CCc2cc(-c3csc(NC(=O)c4ccco4)n3)ccc21`: the AC50 is 57.7 µM. The figure for `CCC(=O)N1CCc2cc(-c3cn4ccccc4n3)ccc21` is 15.8 µM; for `Cc1ccccc1NC(=O)NCC1CCN(c2ccc(S(=O)(=O)N3CCOCC3)cc2)CC1` it is 58.3 µM; for `CCC(=O)N1CCc2cc(-c3csc(NC(=O)c4ccco4)n3)ccc21` it is > 70 µM (inactive). The figure for `O=C(CN(C(=O)Cn1nnc(-c2ccc3c(c2)OC(F)(F)O3)n1)C1CCCCC1)NC1CCCC1` is > 70 µM (inactive); for `CC(C(=O)NC1CCCC1)N(C(=O)Cn1nnc(-c2ccc3c(c2)OC(F)(F)O3)n1)C1CCCCC1` (stereo not given) it is 55.2 µM. To `CCC(=O)N1CCc2cc(-c3csc(NC(=O)c4cccc(OC(F)(F)F)c4)n3)ccc21` belongs > 70 µM (inactive); to `C[C@@H]1CN([C@@H](C)CO)C(=O)c2cc(NC(=O)Cc3cn(C)c4ccccc34)ccc2O[C@@H]1CN(C)S(=O)(=O)c1ccc(Cl)cc1`, > 70 µM (inactive); to `CCC(=O)Nc1ccc(-c2csc(N)n2)cc1`, > 70 µM (inactive). As for `CC(C(=O)NC1CCCC1)N(C(=O)Cn1nnc(-c2ccc3c(c2)OCO3)n1)C1CCCCC1` (stereo not given), the AC50 is 53 µM. To `CS(=O)(=O)N1CCc2cc(-c3csc(NC(=O)c4ccco4)n3)ccc21` belongs > 70 µM (inactive); to `COC(=O)c1cn(C(=O)c2cccc3ccccc23)c2ccccc12`, 38 µM; to `C[C@@H]1CN([C@@H](C)CO)C(=O)c2cc(NC(=O)Cc3cn(C)c4ccccc34)ccc2O[C@@H]1CN(C)S(=O)(=O)c1ccc(F)cc1`, > 70 µM (inactive).

On to `O=C(Nc1cccc(NC(=O)c2cc([N+](=O)[O-])ccc2Cl)n1)c1cc([N+](=O)[O-])ccc1Cl`, for which the half-maximal activity concentration (AC50) is 21.9 µM.

With `C[C@H](CO)N1C[C@H](C)[C@@H](CN(C)S(=O)(=O)c2ccc(Cl)cc2)Oc2ccc(NC(=O)Cc3cn(C)c4ccccc34)cc2C1=O`, the AC50 was > 70 µM (inactive). As for `CCC(=O)N1CCc2cc(-c3csc(NC(=O)C4CCCO4)n3)ccc21` (stereo not given), the AC50 was 46.5 µM. `COc1cc(OC)cc(C(=O)Nc2nc(-c3ccc4c(c3)CCN4C(C)=O)cs2)c1`: the AC50 was > 70 µM (inactive). To `COCC(=O)N1CCc2cc(-c3csc(NC(=O)c4cc(OC)cc(OC)c4)n3)ccc21` belongs > 70 µM (inactive); to `O=C(Nc1ccc(-c2nc3cc(NC(=O)c4ccccc4[N+](=O)[O-])ccc3o2)cc1)c1ccccc1[N+](=O)[O-]`, 36.3 µM. The figure for `O=C(Nc1ccccc1)c1ccccc1NS(=O)(=O)c1ccc(Cl)cc1` is 32.5 µM; for `COc1ccc(-c2cc(CC(=O)N(C3CCCCC3)C(C)C(=O)NC3CCCC3)no2)cc1OC` (stereo not given) it is > 70 µM (inactive). The figure for `COc1ccc([C@H]2CC(=O)C=C(c3cccc4c3sc3ccccc34)C2)cc1OC` is > 70 µM (inactive); for `CCC(=O)Nc1ccc(-c2csc(NC(=O)c3cccc(OC)c3)n2)cc1` it is > 70 µM (inactive); for `CCC(=O)N1CCc2cc(-c3csc(NC(=O)c4cc(OC)cc(OC)c4)n3)ccc21` it is > 70 µM (inactive). Turning to `O=C(Nc1cc(Cl)ccc1Cl)c1cc(Cl)ccc1NS(=O)(=O)c1ccc(Cl)c([N+](=O)[O-])c1`, the AC50 was 17.3 µM. To `C[C@@H]1CN([C@H](C)CO)C(=O)c2cc(NC(=O)Cc3cn(C)c4ccccc34)ccc2O[C@@H]1CN(C)S(=O)(=O)c1ccc(Cl)cc1` belongs > 70 µM (inactive); to `Cc1cc(C)n(CC(=O)NC2CCCc3c2cnn3-c2ccc(C)c(C)c2)n1` (stereo not given), > 70 µM (inactive); to `COc1cccc(-c2csc(N3CCN(C(=S)Nc4cccc(Cl)c4)CC3)n2)c1`, 51.7 µM. To `CCCN1CCc2cc(-c3csc(NC(=O)c4cc(OC)cc(OC)c4)n3)ccc21` belongs > 70 µM (inactive).

Consider `CC(C(=O)NC1CCCC1)N(C(=O)Cn1nnc(-c2cccc(F)c2)n1)C1CCCCC1` (stereo not given), for which the AC50 was > 70 µM (inactive). Turning to `O=C(Nc1cc(Cl)ccc1Cl)c1cc(Br)ccc1NS(=O)(=O)c1ccc(Cl)c([N+](=O)[O-])c1`, the half-maximal activity concentration (AC50) was 21 µM.

For the molecule `C[C@H]1CN([C@@H](C)CO)C(=O)c2cc(NC(=O)Cc3cn(C)c4ccccc34)ccc2O[C@@H]1CN(C)S(=O)(=O)c1ccc(Cl)cc1`, the AC50 is > 70 µM (inactive). `COc1cc(OC)cc(C(=O)Nc2nc(-c3ccc4c(c3)CCN4)cs2)c1`: the AC50 is 46.5 µM.

Consider `O=C(Nc1ccc(-c2nc3ccc(NC(=O)c4ccc(Cl)cc4)cc3[nH]2)cc1)c1ccc(Cl)cc1`, for which the AC50 is 1.3 µM. To `Cc1cc(SC(C)C(=O)Nc2ncc(Cl)cc2Cl)nc2ccccc12` (stereo not given) belongs 35.1 µM; to `C[C@H]1CN([C@@H](C)CO)C(=O)c2cccc(NC(=O)Nc3ccc(F)cc3)c2O[C@@H]1CN(C)Cc1ccc(Cl)c(Cl)c1`, 21.6 µM; to `CC(C)C(=O)N1CCc2cc(-c3csc(NC(=O)c4ccco4)n3)ccc21`, > 70 µM (inactive). As for `COc1ccc(-c2nnn(CC(=O)N(C3CCCCC3)C(C)(C)C(=O)NC3CCCC3)n2)cc1OC`, the AC50 is > 70 µM (inactive). Take `COc1cc(OC)cc(C(=O)Nc2nc(-c3ccc4[nH]ccc4c3)cs2)c1`: the AC50 is 15.6 µM. For `CC(C)NC(=O)Nc1cccc2c1O[C@H](CN(C)Cc1ccc(Cl)c(Cl)c1)[C@@H](C)CN([C@@H](C)CO)C2=O`, the AC50 is > 70 µM (inactive). To `COC(=O)N1CCc2cc(-c3csc(NC(=O)c4cc(OC)cc(OC)c4)n3)ccc21` belongs > 70 µM (inactive); to `CCNC(=O)N1CCc2cc(-c3csc(NC(=O)c4cc(OC)cc(OC)c4)n3)ccc21`, 60 µM. As for `CC(C(=O)NC1CCCC1)N(C(=O)Cn1nnc(-c2ccc(Cl)cc2)n1)C1CCCCC1` (stereo not given), the AC50 was > 70 µM (inactive). The figure for `O=C(Nc1ccc(-c2nc3cc(NC(=O)c4ccccc4Cl)ccc3o2)cc1)c1ccccc1Cl` is 43.9 µM; for `CCC(=O)N1CCc2cc(-c3csc(N(C)C(=O)c4cc(OC)cc(OC)c4)n3)ccc21` it is 15.1 µM; for `COc1ccc(OC)c(CCNC(=O)c2ccc3c(c2)N(Cc2ccc(F)cc2)CCS3)c1` it is > 70 µM (inactive).

On to `CCCCCCC1CCC/C1=N\NC(N)=S` (stereo not given), for which the AC50 is 2.13 µM. In the case of `C[C@@H]1CN([C@H](C)CO)C(=O)c2cc(NC(=O)Cc3cn(C)c4ccccc34)ccc2O[C@H]1CN(C)S(=O)(=O)c1ccccc1`, the AC50 was 49.8 µM. To `COc1ccc(-c2nc(CC(=O)N(C3CCCCC3)C(C)C(=O)NC3CCCC3)cs2)cc1OC` (stereo not given) belongs 67 µM; to `O=C(CN(C(=O)Cn1nnc(-c2ccc3c(c2)OCO3)n1)C1CCCCC1)NC1CCCC1`, > 70 µM (inactive).

As to `CCC(=O)N1CCc2cc(-c3csc(NC(=O)c4cccc(OC)n4)n3)ccc21`, the half-maximal activity concentration (AC50) was 66.5 µM. The figure for `C[C@H](CO)N1C[C@H](C)[C@H](CN(C)S(=O)(=O)c2ccc(F)cc2)Oc2ccc(NC(=O)Cc3cn(C)c4ccccc34)cc2C1=O` is > 70 µM (inactive); for `C[C@H]1CN([C@@H](C)CO)C(=O)c2cccc(NC(=O)Nc3ccccc3)c2O[C@@H]1CN(C)Cc1ccccc1` it is > 70 µM (inactive); for `O=C(CN(C(=O)Cn1nnc(-c2ccc(Cl)c(Cl)c2)n1)C1CCCCC1)NC1CCCC1` it is 46.2 µM.

Source of the values: PubChem BioAssay AID602126 (Broad Institute, 2011).
